Measured values published in paper PMC9860122 (The Journal of Biological Chemistry, 2022).
Numbering of substitutions follows the chain as printed. Like-named read-outs stand apart in the source and are kept apart here.

Tests used:
[1] = biological target: T1, NmeIPMSR470Q (Neisseria meningitidis serogroup B, UniProt Q9JZG1, R470Q); experiment: DTP-coupled kinetic assay; type: biochemical; settings: homodimer R470Q, apparent Km
T1 sequence (Q9JZG1 1-517 R470Q): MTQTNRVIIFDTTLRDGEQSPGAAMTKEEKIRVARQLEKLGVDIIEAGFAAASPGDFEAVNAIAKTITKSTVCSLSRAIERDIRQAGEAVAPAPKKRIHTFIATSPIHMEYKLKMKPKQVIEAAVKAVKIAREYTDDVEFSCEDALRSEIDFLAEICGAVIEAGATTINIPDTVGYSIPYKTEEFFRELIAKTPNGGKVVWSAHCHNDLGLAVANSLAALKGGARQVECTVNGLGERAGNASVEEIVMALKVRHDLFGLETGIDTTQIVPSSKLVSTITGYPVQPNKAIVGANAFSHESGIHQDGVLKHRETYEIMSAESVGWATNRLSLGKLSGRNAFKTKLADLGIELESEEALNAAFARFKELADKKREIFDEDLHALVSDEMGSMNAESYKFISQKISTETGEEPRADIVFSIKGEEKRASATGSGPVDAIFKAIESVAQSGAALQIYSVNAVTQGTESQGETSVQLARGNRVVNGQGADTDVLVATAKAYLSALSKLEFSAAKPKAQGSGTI
Outline: (§1)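 E. coli BL21(DE3)-expressed enzyme, TEV-cleaved and SEC-purified; variant homodimers taken as the StrepTrap flow-through. CoA release monitored with DTP at 324 nm (ε = 1.98 × 10⁴ l × M⁻¹ cm⁻¹), 25 °C. Mix: 100 μM DTP, 20 mM KCl, 20 mM MgCl₂, 3.0 × 10⁻² μM enzyme, 50 mM HEPES pH 7.5, started with α-KIV. One substrate held at 300 μM, the other varied.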

[2] = biological target: T2, NmeIPMSR32Q (Neisseria meningitidis serogroup B, UniProt Q9JZG1, R32Q); experiment: DTP-coupled kinetic assay; type: biochemical; settings: homodimer R32Q, apparent Km
T2 sequence (Q9JZG1 1-517 R32Q): T1 sequence (Q9JZG1 1-517 R470Q) with R32Q, Q470R
Outline: as §1

[3] = biological target: T3, NmeIPMS (Neisseria meningitidis serogroup B, UniProt Q9JZG1); experiment: DTP-coupled kinetic assay; type: biochemical; settings: read-out: Km^KIV; WT NmeIPMS; apparent Km; AcCoA fixed at 300 μM; 25 °C, pH 7.5
T3 sequence (Q9JZG1 1-517): T1 sequence (Q9JZG1 1-517 R470Q) with Q470R
Outline: as §1

[4] = biological target: T1, NmeIPMSR470Q; experiment: waterLOGSY NMR Leu binding assay
[5] = biological target: T2, NmeIPMSR32Q; experiment: waterLOGSY NMR Leu binding assay
[6] = biological target: T2, NmeIPMSR32Q; experiment: Leu inhibition assay; type: biochemical
[7] = biological target: T1, NmeIPMSR470Q; experiment: Leu inhibition assay; type: biochemical
[8] = biological target: T4, NmeIPMSR32Q^hetero (Neisseria meningitidis serogroup B, UniProt Q9JZG1, R32Q); experiment: waterLOGSY NMR Leu binding assay
T4 sequence (Q9JZG1 1-517 R32Q): T1 sequence (Q9JZG1 1-517 R470Q) with R32Q, Q470R
T4 sequence (Q9JZG1 1-517): T1 sequence (Q9JZG1 1-517 R470Q) with Q470R

[9] = biological target: T3, NmeIPMS; experiment: waterLOGSY NMR Leu binding assay
Outline: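 Leu titrated at 0, 50, 150, 250, 500 and 750 μM in 10 mM HEPES pH 8.0, 3 mM MgCl₂, 3 mM KCl, 10% D₂O. Each sample recorded first without enzyme, then with 10 μM untagged enzyme. ¹H spectra at 600 MHz, 25 °C, without a water flipback pulse. KD fitted from the isotherm of corrected waterLOGSY intensity change against ligand concentration.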

[10] = biological target: T5, NmeIPMSR470Q^hetero (Neisseria meningitidis serogroup B, UniProt Q9JZG1, R470Q); experiment: waterLOGSY NMR Leu binding assay
T5 sequence (Q9JZG1 1-517 R470Q): T1 sequence (Q9JZG1 1-517 R470Q)
T5 sequence (Q9JZG1 1-517): T1 sequence (Q9JZG1 1-517 R470Q) with Q470R

[11] = read-out: Km^AcCoA, α-KIV fixed at 300 μM
[12] = read-out: Km^KIV, AcCoA fixed at 300 μM

Q: With `CC(=O)SCCNC(=O)CCNC(=O)[C@H](O)C(C)(C)COP(=O)(O)OP(=O)(O)OC[C@H]1O[C@@H](n2cnc3c(N)ncnc32)[C@H](O)[C@@H]1OP(=O)(O)O` [AcCoA, acetyl-coenzyme A] as the compound, how does the Km [1, 11] read?
A: 48 ± 3 µM

Q: And the Km [2, 11]?
A: 40 ± 5 µM

Q: `CC(C)C(=O)C(=O)O` [KIV, α-ketoisovalerate] was tested. Which Km [1, 12] did it give?
A: 53 ± 6 µM

Q: And the Km [3]?
A: 37 ± 5 µM

Q: What about the Km [2, 12] of the same compound?
A: 47 ± 3 µM

Q: Which results are given for `CC(C)C[C@H](N)C(=O)O` [Leu, leucine]?
A: Kd [4]: 386 ± 72 µM; Kd [5]: 352 ± 37 µM; Ki [6]: > 100 µM; Ki [7]: > 100 µM; Kd [8]: 324 ± 65 µM; Kd [9]: 376 ± 48 µM; Kd [10]: 370 ± 55 µM
